The values below come from ChEMBL document CHEMBL3045646, “Synthesis and antityrosinase activities of alkyl 3,4-dihydroxybenzoates” (J Agric Food Chem, 2011).

Assay [1] concerns the target T1, Tyrosinase (Agaricus bisporus, UniProt O42713).
T1 sequence (O42713 whole entry): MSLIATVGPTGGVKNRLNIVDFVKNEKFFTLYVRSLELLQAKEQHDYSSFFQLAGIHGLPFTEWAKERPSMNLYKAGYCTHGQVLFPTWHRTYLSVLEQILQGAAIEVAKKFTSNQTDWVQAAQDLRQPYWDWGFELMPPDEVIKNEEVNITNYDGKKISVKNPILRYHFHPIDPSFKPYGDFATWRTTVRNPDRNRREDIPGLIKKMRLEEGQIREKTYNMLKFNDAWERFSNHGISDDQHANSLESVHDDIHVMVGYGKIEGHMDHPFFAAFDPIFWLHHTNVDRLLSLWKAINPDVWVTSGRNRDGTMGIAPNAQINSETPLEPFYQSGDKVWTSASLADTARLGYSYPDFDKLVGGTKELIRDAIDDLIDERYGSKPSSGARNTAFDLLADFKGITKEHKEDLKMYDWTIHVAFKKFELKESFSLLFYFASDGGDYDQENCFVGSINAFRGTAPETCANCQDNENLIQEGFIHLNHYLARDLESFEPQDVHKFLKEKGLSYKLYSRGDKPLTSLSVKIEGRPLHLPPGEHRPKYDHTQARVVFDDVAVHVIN
Description: Inhibition of Agaricus bisporus (mushroom) tyrosinase using L-DOPA as substrate by secondary plot analysis. The method in brief:
(§1)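 L-DOPA oxidation by mushroom tyrosinase at 30 °C, pH 6.8, with inhibitor at 0, 50, 100, 150 and 200 μM, read at 475 nm. Inhibition type came from Lineweaver–Burk plots (1/v vs 1/[S]). K_IS came from a secondary plot of 1/V_m (or apparent K_m/V_m) against inhibitor concentration.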

Assay [2] addresses T2, Tyrosinase (Agaricus bisporus) (UniProt O42713).
T2 sequence (whole entry): T1 sequence (O42713 whole entry)
Description: Reversible inhibition of Agaricus bisporus (mushroom) tyrosinase assessed as remaining enzyme activity using L-DOPA as substrate by spectrophotometric analysis. In outline: (§2)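 Reversibility tested with L-DOPA as substrate in pH 6.8 phosphate buffer at 30 °C, with A475 read-out. Remaining activity was plotted against enzyme concentration at several inhibitor levels, with inhibitor series of 0–200, 0–100 or 0–80 μM. Lines through the origin were taken as reversible, and parallel lines not through the origin as irreversible.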

For assay [3], the target named is T2, Tyrosinase (Agaricus bisporus). In words: Uncompetitive inhibition of Agaricus bisporus (mushroom) tyrosinase assessed as […] in Km and Vm without change in Km/Vm using L-DOPA as substrate by Line-weaver burk plot analysis. The method in brief: as §1
The target in assay [4] is T1, Tyrosinase. Description: Inhibition of Agaricus bisporus (mushroom) tyrosinase-catalyzed oxidation of L-DOPA substrate by spectrophotometric analysis. In outline: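 Diphenolase activity of mushroom tyrosinase (6.67 μg/mL final) with 0.5 mM L-DOPA in 50 mM sodium phosphate pH 6.8, 30 °C. Inhibitors added from DMSO, 3.3% DMSO final; DMSO-only controls. Rate from slope of linear A475 progress curve. IC50 = concentration giving 50% activity loss.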

The test system of assay [5] is Plutella xylostella. Description: Insecticidal activity against second-instar larval stage of Plutella xylostella (diamondback moth) assessed as inhibition of insect development and molting at 40 mg/ml after 3 days (reference value: 0.95 cm). Format: functional. The method in brief:
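Compound dissolved in acetone, diluted (2.5–40 mg/mL) and spread over feed surface. Larvae kept at 27 ± 2 °C, 70% humidity, 14:10 h light:dark photoperiod. Larval body length recorded after 3 days.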

In assay [6] the target is T2, Tyrosinase (Agaricus bisporus). In words: Uncompetitive inhibition of Agaricus bisporus (mushroom) tyrosinase assessed as […] in Km and Vm without change in Km/Vm using L-DOPA as substrate at 50 uM by Line-weaver burk plot analysis. In outline:
as §1

In assay [7] the test system is Plutella xylostella. In words: Downregulation of tyrosinase inactive precursor, PxPPO gene expression in newly molted second-instar larval stage of Plutella xylostella (diamondback moth) at 2.5 to 40 mg/ml after 72 hr by real-time quantitative PCR analysis. The class given is functional, organism-based. In outline: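 Compound in acetone, diluted to 2.5, 5, 20 and 40 mg/mL and spread on feed surface in wells. Larvae reared at 27 ± 2 °C, 70% humidity, 14:10 h light:dark. Whole-body PxPPO2 transcripts measured 72 h after treatment by real-time qPCR (95 °C 10 s; 45 cycles of 95 °C 5 s / 60 °C 20 s), with melting-curve check, normalized to GAPDH.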

Assay [8] has as its target T2, Tyrosinase (Agaricus bisporus). In words: Irreversible inhibition of Agaricus bisporus (mushroom) tyrosinase assessed as remaining enzyme activity using L-DOPA as substrate by spectrophotometric analysis. In outline:
as §2

The target is the same in assay [9]. In words: Reversible inhibition of Agaricus bisporus (mushroom) tyrosinase assessed as remaining enzyme activity at <50 uM using L-DOPA as substrate by spectrophotometric analysis. In outline: as §2
For assay [10] the target is unchanged. Description: Irreversible inhibition of Agaricus bisporus (mushroom) tyrosinase assessed as remaining enzyme activity at >75 uM using L-DOPA as substrate by spectrophotometric analysis. The method in brief:
as §2

Activity calls are given as the source filed them. The calls are words filed in the database; no cut-off is given here.

As for `CCCCCCCOC(=O)c1ccc(O)c(O)c1` [HEPTYL 3,4-DIHYDROXYBENZOATE], on Tyrosinase [1], affinity was put at a Ki of 135 µM. For the same molecule, the inhibition result in assay [2] and in [3] was “Active” throughout. Moreover, half-maximal inhibition on Tyrosinase [4] (IC50) required 316 µM.

For the molecule `CCCCCCOC(=O)c1ccc(O)c(O)c1` [HEXYL 3,4-DIHYDROXYBENZOATE], the Activity in the assay on Plutella xylostella [5] is 0.3 cm. The affinity on Tyrosinase [1] corresponds to a Ki of 389 µM. The inhibition result (in assay [2]; in [6]; in the assay on Plutella xylostella [7]) was “Active” each time. The same molecule showed an IC50 on Tyrosinase [4] of 910 µM.

Consider `CCCCCCCCCOC(=O)c1ccc(O)c(O)c1` [NONYL 3,4-DIHYDROXYBENZOATE], for which the inhibition entry in [8] is “Active”. The IC50 at Tyrosinase [4] was 81 µM.

`CCCCCCCCOC(=O)c1ccc(O)c(O)c1` [OCTYL 3,4-DIHYDROXYBENZOATE]: the inhibition entry in assay [9], in assay [6] and in assay [10] was “Active” each time. Besides, the midpoint of inhibition against Tyrosinase [4], the IC50, lay at 129 µM.
